Measured values from ChEMBL document CHEMBL1131136, “4-(beta-Arylvinyl)-3-(beta-arylvinylketo)-1-ethyl-4-piperidinols and related compounds: a novel class of cytotoxic and anticancer agents” (J Med Chem, 1998).

Experiments:
L1210 = experiment: Cytotoxicity evaluated against L1210 cells.; assay type: functional, cell-based; details: Mus musculus
P388 = experiment: Cytotoxicity evaluated against P388 cells.; assay type: functional, cell-based; details: Mus musculus
Homo sapiens [1] = organism: Homo sapiens; experiment: Cytotoxicity evaluated against human tumor.; assay type: functional
Summary of the method: (§1)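 NCI panel of about 55 human tumor cell lines covering leukemia, melanoma, non-small-cell lung, colon, CNS, ovarian, renal, prostate and breast cancers, with some compounds tested on small-cell lung instead of prostate and breast.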

Mus musculus [2] = experiment: Optimal value of the percentage reduction of the median treated NCI-H522 tumor weight compared to the median control tumor weight at the dose of 80 mg/kg; assay type: functional
Summary of the method: (§2)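 The NCI Developmental Therapeutics Program passaged human tumor xenografts in athymic mice. % T/C is the optimal ratio of median treated to median control tumor weight. Tumor-growth delay (% ILS) was the increase in median days for treated tumors to reach a set size compared with controls.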

Mus musculus [3] = experiment: Percentage increase in the median time in days for the COLO 205 treated tumor to reach a certain size compared to controls at the dose of 200 mg/kg; assay type: functional
Summary of the method: (§3)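 Human tumor xenografts passaged in athymic mice, tested by the NCI Developmental Therapeutics Program. %ILS is the percentage increase in median days for treated tumors to reach a set size versus untreated controls.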

Mus musculus [4] = experiment: Percentage increase in the median time in days for the SW-620 treated tumor to reach a certain size compared to controls at the dose of 80 mg/kg; assay type: functional; summary of the method: as §3
Mus musculus [5] = experiment: Optimal value of the percentage reduction of the median treated SW-620 tumor weight compared to the median control tumor weight at the dose of 80 mg/kg; assay type: functional; summary of the method: as §2
Mus musculus [6] = experiment: Optimal value of the percentage reduction of the median treated COLO 205 tumor weight compared to the median control tumor weight at the dose of 200 mg/kg; assay type: functional; summary of the method: as §2
Mus musculus [7] = experiment: Percentage increase in the median time in days for the NCI-H522 treated tumor to reach a certain size compared to controls at the dose of 80 mg/kg; assay type: functional; summary of the method: as §3
Homo sapiens [8] = organism: Homo sapiens; experiment: Cytotoxicity evaluated against human tumor; assay type: functional; summary of the method: as §1
Mus musculus [9] = experiment: Optimal value of the percentage reduction of the median treated KM12 tumor weight compared to the median control tumor weight at the dose of 16.8 mg/kg; assay type: functional; summary of the method: as §2
Mus musculus [10] = experiment: Optimal value of the percentage reduction of the median treated CAKI-1 tumor weight compared to the median control tumor weight at the dose of 16.8 mg/kg; assay type: functional; summary of the method: as §2
Mus musculus [11] = experiment: Percentage increase in the median time in days for the KM12 treated tumor to reach a certain size compared to controls at the dose of 25 mg/kg; assay type: functional; summary of the method: as §3
Mus musculus [12] = experiment: Percentage increase in the median time in days for the CAKI-1 treated tumor to reach a certain size compared to controls at the dose of 16.8 mg/kg; assay type: functional; summary of the method: as §3
Mus musculus [13] = experiment: Optimal value of the percentage reduction of the median treated COLO 205 tumor weight compared to the median control tumor weight at the dose of 16.8 mg/kg; assay type: functional; summary of the method: as §2
Mus musculus [14] = experiment: Percentage increase in the median time in days for the COLO 205 treated tumor to reach a certain size compared to controls at the dose of 16.8 mg/kg; assay type: functional; summary of the method: as §3

SMILES	IC50 (L1210) [µM]	IC50 (P388) [µM]	IC50 (Homo sapiens [1]) [µM]	other results
CCN1CC[C@@](O)(/C=C/c2ccc(C)cc2C)[C@H](C(=O)/C=C/c2ccc(C)cc2C)C1	20.9	2.59	–	–
CCN(CC)CCC(=O)/C=C/c1ccccc1	25.7	1.7	9.77	–
CCN(CC)CC(C)(C)C(=O)/C=C/c1ccc(Cl)cc1	6.39	2.2	–	–
CCN1CC[C@@](O)(/C=C/c2ccccc2C)[C@H](C(=O)/C=C/c2ccccc2C)C1	12.6	1.89	2.46	–
N[C@@H](Cc1ccc(N(CCCl)CCCl)cc1)C(=O)O	–	–	26.3	–
CCN(CC)CCC(=O)c1ccc(Cl)cc1	36.9	3.2	–	–
CC[N+]1(C)CC[C@@](O)(c2ccc(Cl)cc2)[C@H](C(=O)c2ccc(Cl)cc2)C1 (stereo partly drawn)	–	1.5	12.9	–
CCN(CC)CCC(=O)/C=C/c1ccc(Cl)c(Cl)c1	61.2	0.39	3.8	–
CCN1CC[C@@](O)(/C=C/c2ccc(Cl)cc2)[C@H](C(=O)/C=C/c2ccc(Cl)cc2)C1	6.96	1.1	25.7	–
CCN1CC[C@@](O)(c2ccc(OC)cc2)[C@H](C(=O)c2ccc(OC)cc2)C1	13.5	4.17	19.5	–
CCN1CC[C@@](O)(c2ccccc2)[C@H](C(=O)c2ccccc2)C1	20.1	1.07	30.2	–
CCN(CC)CCC(=O)c1ccc(OC)cc1	43.8	1.6	–	–
CCN(CC)CCC(=O)c1ccc(Cl)c(Cl)c1	36.4	0.31	32.4	–
O=C(/C=C/c1ccccc1)CCN1CCN(CCC(=O)/C=C/c2ccccc2)CC1	5.78	0.62	12	–
CC[N+]1(C)CC[C@@](O)(/C=C/c2ccc(C)cc2)[C@H](C(=O)/C=C/c2ccc(C)cc2)C1 (stereo partly drawn)	13.8	0.62	–	–
CCN(CC)CCC(=O)/C=C/c1ccc(C)cc1	52.9	1.1	–	–
CCN1CC[C@@](O)(/C=C/c2ccc(C)cc2)[C@H](C(=O)/C=C/c2ccc(C)cc2)C1.Cl	6.08	2.1	5.01	T/C (Mus musculus [2]): 23%; ILS at 200 mg/kg (Mus musculus [3]): 28%; ILS at 80 mg/kg (Mus musculus [4]): 9%; T/C (Mus musculus [5]): 32%; T/C (Mus musculus [6]): 57%; ILS at 80 mg/kg (Mus musculus [7]): -2%
CCN1CC[C@@](O)(c2ccc(C)cc2)[C@H](C(=O)c2ccc(C)cc2)C1	38.2	8.6	25.1	–

SMILES	IC50 (L1210) [µM]	IC50 (P388) [µM]	IC50 (Homo sapiens [1]) [µM]	other results
CCN1CC[C@@](O)(/C=C/c2ccc(OC)cc2)[C@H](C(=O)/C=C/c2ccc(OC)cc2)C1	25.6	5	–	IC50 (Homo sapiens [8]): 8.31 µM
CCN1CC[C@@](O)(/C=C/c2ccc(Cl)c(Cl)c2)[C@H](C(=O)/C=C/c2ccc(Cl)c(Cl)c2)C1	–	0.4	0.38	–
CC[N+]1(C)CC[C@@](O)(c2ccccc2)[C@H](C(=O)c2ccccc2)C1 (stereo partly drawn)	–	1.3	–	–
O=C(CCN1CCN(CCC(=O)c2ccccc2)CC1)c1ccccc1	9.71	2.84	–	–
CC[N+]1(C)CC[C@@](O)(c2ccc(C)cc2)[C@H](C(=O)c2ccc(C)cc2)C1 (stereo partly drawn)	–	2.1	50.1	–
CCN(CC)CCC(=O)c1ccccc1	20.3	2.6	25.1	–
CC[N+]1(C)CC[C@@](O)(/C=C/c2ccccc2)[C@H](C(=O)/C=C/c2ccccc2)C1.[Br-] (stereo partly drawn)	–	2.27	8.31	T/C (Mus musculus [9]): 45%; T/C (Mus musculus [10]): 43%; ILS at 25 mg/kg (Mus musculus [11]): 5%; ILS at 16.8 mg/kg (Mus musculus [12]): 6%; T/C (Mus musculus [13]): 20%; ILS at 16.8 mg/kg (Mus musculus [14]): 14%
CCN(CC)CCC(=O)/C=C/c1ccc(Cl)cc1	41	0.3	–	–
CCN1CC[C@@](O)(c2ccc(Cl)c(Cl)c2)[C@H](C(=O)c2ccc(Cl)c(Cl)c2)C1	–	3.11	16.6	–
CCN1CC[C@@](O)(c2ccc(Cl)cc2)[C@H](C(=O)c2ccc(Cl)cc2)C1	15.7	5.14	83.2	–
CC[N+]1(C)CC[C@@](O)(c2ccc(OC)cc2)[C@H](C(=O)c2ccc(OC)cc2)C1 (stereo partly drawn)	–	0.98	10.2	–
CCN1CC[C@@](O)(c2ccc(O)cc2)[C@H](C(=O)c2ccc(O)cc2)C1	9.75	1.4	20.9	–
CC[N+]1(C)CC[C@@](O)(c2ccc(Cl)c(Cl)c2)[C@H](C(=O)c2ccc(Cl)c(Cl)c2)C1 (stereo partly drawn)	33.6	2.3	9.54	–
CC[N+]1(C)CC[C@@](O)(/C=C/c2ccc(Cl)c(Cl)c2)[C@H](C(=O)/C=C/c2ccc(Cl)c(Cl)c2)C1 (stereo partly drawn)	21.4	0.64	2.19	–
CCN(CC)CCC(=O)/C=C/c1ccc(OC)cc1	44.3	0.67	–	–
CCN1CC[C@@](O)(/C=C/c2ccccc2)[C@H](C(=O)/C=C/c2ccccc2)C1	5.3	1.4	2.75	–
CCN(CC)CCC(=O)c1ccc(C)cc1	21.5	2.2	26.3	–
